The values that follow come from ChEMBL document CHEMBL1138780, “Synthesis and conformational analysis of a non-amidine factor Xa inhibitor that incorporates 5-methyl-4,5,6,7-tetrahydrothiazolo[5,4-c]pyridine as S4 binding element” (J Med Chem, 2004).

As usually defined, the IC50 is the concentration at which inhibition is half-maximal. A high value points to lower potency. The term inhibition denotes how much of the control response was suppressed.

The target in assay [1] is Coagulation factor X (Homo sapiens, UniProt P00742). Nature of the assay: Inhibitory concentration against Coagulation factor X.
Chain of Coagulation factor X (P00742 41-179 limits assumed): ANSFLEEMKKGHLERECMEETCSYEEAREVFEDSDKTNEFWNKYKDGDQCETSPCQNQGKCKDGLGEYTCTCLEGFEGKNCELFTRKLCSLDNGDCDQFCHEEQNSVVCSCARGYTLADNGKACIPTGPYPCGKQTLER
Chain of Coagulation factor X (P00742 235-488 limits assumed): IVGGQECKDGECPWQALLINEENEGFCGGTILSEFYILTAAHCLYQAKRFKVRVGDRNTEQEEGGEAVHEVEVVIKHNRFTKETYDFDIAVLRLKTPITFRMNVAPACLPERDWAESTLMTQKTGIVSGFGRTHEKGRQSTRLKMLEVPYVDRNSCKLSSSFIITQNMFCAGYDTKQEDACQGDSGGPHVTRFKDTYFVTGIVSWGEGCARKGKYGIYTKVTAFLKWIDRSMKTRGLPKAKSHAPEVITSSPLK
The species entered for assay [2] is Rattus norvegicus. Description: Anticoagulant activity in vitro was evaluated by prolongation rate of prothrombin time. The assay is classed as functional.
Assay [3] is described as follows: Anticoagulant activity in vitro was evaluated with plasma clotting time doubling concentration for prothrombin time. In kind it is functional, Homo sapiens.
The target of assay [4] is Prothrombin (Homo sapiens, UniProt P00734). Description: Concentration required to inhibit thrombin activity by 50%.
The target in assay [5] is Coagulation factor X (Rattus norvegicus) (UniProt Q63207). Nature of the assay: Ex-vivo inhibitory activity against factor Xa of rat blood after 3h of peroral administration of 30 mg/kg. In kind it is organism-based. The arrangement: dose 30 mg/kg. Particulars: at 30 mg/kg. The procedure, abridged: (§1)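 Fasted male Wistar rats received compound orally by stomach tube in 0.5% methylcellulose; controls got vehicle. Under halothane anesthesia, citrated blood was drawn at the stated time and platelet-poor plasma prepared. Plasma anti-fXa activity was measured chromogenically in Tris/NaCl/BSA buffer, pH 7.4, as 1 − sample OD/min ÷ control OD/min.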
Chain of Coagulation factor X (Rattus norvegicus) (Q63207 41-180 limits assumed): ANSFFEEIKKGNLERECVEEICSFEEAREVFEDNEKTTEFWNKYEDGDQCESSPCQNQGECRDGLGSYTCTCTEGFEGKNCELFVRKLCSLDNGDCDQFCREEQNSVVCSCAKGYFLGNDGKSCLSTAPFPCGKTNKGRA
Chain of Coagulation factor X (Rattus norvegicus) (Q63207 232-482 limits assumed): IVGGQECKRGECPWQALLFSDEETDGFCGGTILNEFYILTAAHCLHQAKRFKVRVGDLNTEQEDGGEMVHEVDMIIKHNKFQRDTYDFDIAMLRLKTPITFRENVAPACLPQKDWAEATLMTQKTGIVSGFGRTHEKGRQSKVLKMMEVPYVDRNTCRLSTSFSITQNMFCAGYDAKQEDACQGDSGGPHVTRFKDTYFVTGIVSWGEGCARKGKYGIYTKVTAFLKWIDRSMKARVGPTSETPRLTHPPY

The target is the same in assay [6]. Nature of the assay: Ex-vivo inhibitory activity against factor Xa of rat blood after 1 hr of peroral administration of 30 mg/kg. Particulars: at 30 mg/kg. In kind it is organism-based. The arrangement: dose 30 mg/kg. The procedure, abridged:
as §1

For assay [7] the target is unchanged. Description: Ex-vivo inhibitory activity against factor Xa of rat blood after 6 hr of peroral administration of 30 mg/kg. Particulars: at 30 mg/kg. The assay is classed as organism-based. Details: dose 30 mg/kg. The procedure, abridged: as §1

`CN1CCc2nc(C(=O)N3CCN(S(=O)(=O)c4ccc5cc(Cl)ccc5c4)CC3)ccc2C1` showed an IC50 in assay [1] of 2.2 µM.
Compound `CCN1CCc2nc(C(=O)N3CCN(S(=O)(=O)c4ccc5cc(Cl)ccc5c4)CC3C(N)=O)sc2C1` (configuration not stated) showed an IC50 in assay [1] of 0.11 µM. Besides, the results for the Anticoagulant activity in assay [2] and in assay [3] were 14.6 µM and 7.2 µM, respectively.
Take `O=C(c1nc2c(s1)CNCC2)N1CCN(S(=O)(=O)c2ccc3cc(Cl)ccc3c2)CC1`: the Anticoagulant activity in assay [2] amounted to 16.1 µM; in assay [3], 11.2 µM. In assay [4], this compound showed an IC50 of 2.9 µM.
As to `O=C(c1ccc2c(n1)CCNC2)N1CCN(S(=O)(=O)c2ccc3cc(Cl)ccc3c2)CC1`, in assay [1], the IC50 was found to be 0.92 µM. That is a sub-micromolar value.
Regarding `O=C(c1cc2c(s1)CNCC2)N1CCN(S(=O)(=O)c2ccc3cc(Cl)ccc3c2)CC1`, the IC50 in assay [1] was found to be 0.16 µM.
Still for that read-out and setting: with `O=C(c1ccc2c(c1)CCNC2)N1CCN(S(=O)(=O)c2ccc3cc(Cl)ccc3c2)CC1` the figure was 0.64 µM.
With `CN1CCc2nc(C(=O)N3CCN(S(=O)(=O)c4ccc5cc(Cl)ccc5c4)CC3)sc2C1`, the Anticoagulant activity was found to be 10 µM in assay [2] and 6 µM in assay [3]. In assay [4], this compound registered an IC50 of 0.56 µM.
In assay [1], `NC(=O)C1CN(S(=O)(=O)c2ccc3cc(Cl)ccc3c2)CCN1C(=O)c1nc2c(s1)CNCC2` (configuration not stated) gave an IC50 of 0.083 µM. Further, the values for the Anticoagulant activity in assay [2] and in assay [3] were 28.8 µM and 9.7 µM, respectively.
For `CN1CCc2cc(C(=O)N3CCN(S(=O)(=O)c4ccc5cc(Cl)ccc5c4)CC3)sc2C1`, 0.105 µM corresponded to half-maximal inhibition in assay [1] (IC50).
`O=C(c1cc2c(s1)CCNC2)N1CCN(S(=O)(=O)c2ccc3cc(Cl)ccc3c2)CC1` had an IC50 in assay [1] of 0.27 µM.
`CC(C)N1CCc2nc(C(=O)N3CCN(S(=O)(=O)c4ccc5cc(Cl)ccc5c4)CC3C(N)=O)sc2C1` (configuration not stated) gave an IC50 in assay [1] of 0.08 µM. In addition, the Anticoagulant activity in assay [2] is 17.5 µM; in assay [3], 6.6 µM.
In the case of `CN1CCc2[nH]c(C(=O)N3CCN(S(=O)(=O)c4ccc5cc(Cl)ccc5c4)CC3)cc2C1`, in assay [1], inhibition was half-maximal at 0.32 µM (IC50).
Same read-out and setting: with `CN1CCc2sc(C(=O)N3CCN(S(=O)(=O)c4ccc5cc(Cl)ccc5c4)CC3)cc2C1` the figure was 0.19 µM.
Same read-out and setting: with `O=C(c1cc2c([nH]1)CCNC2)N1CCN(S(=O)(=O)c2ccc3cc(Cl)ccc3c2)CC1` the figure was 6.2 µM; with `CN1CCc2cc(C(=O)N3CCN(S(=O)(=O)c4ccc5cc(Cl)ccc5c4)CC3)oc2C1`, 0.55 µM; with `CN1CCc2sc(C(=O)N3CCN(S(=O)(=O)c4ccc5cc(Cl)ccc5c4)CC3)nc2C1`, 0.21 µM.
`CN1CCc2nc(C(=O)N3CCN(S(=O)(=O)c4ccc5cc(Cl)ccc5c4)CC3C(N)=O)sc2C1` (configuration not stated): the inhibition in assay [5] is 55.8%; in assay [6], 67.4%; in assay [7], 24.7%. In addition, the Anticoagulant activity in assay [2] was 14 µM; in assay [3], 4.4 µM. This compound also yielded an IC50 in assay [4] of 1 µM.
